Results as given in ChEMBL document CHEMBL1124203, “Phosphinic acid inhibitors of D-alanyl-D-alanine ligase” (J Med Chem, 1988).
Converted amounts (≈) assume the structure as drawn.

Columns and labels:
[1] = system: Proteus vulgaris; assay: Minimum inhibitory concentration required for growth inhibition of proteus vulgaris 2829
[2] = system: Salmonella typhimurium; assay: Minimum inhibitory concentration required for growth inhibition of Salmonella Typhimurium 3860; conditions: Salmonella enterica subsp. enterica serovar Typhimurium
[3] = system: Enterobacter cloacae; assay: Minimum inhibitory concentration required for growth inhibition of cloacae 2647
[4] = system: Enterococcus faecalis; assay: Minimum inhibitory concentration required for growth inhibition of Streptococcus faecalis 2864
[5] = system: Staphylococcus aureus; assay: Minimum inhibitory concentration required for growth inhibition of Staphylococcus aureus 2865
[6] = system: Serratia marcescens; assay: Minimum inhibitory concentration required for growth inhibition of Serratia marcescens 2840
[7] = system: Escherichia coli; assay: Minimum inhibitory concentration required for growth inhibition of Escherichia coli DC2 4353
[8] = system: Escherichia coli; assay: Minimum inhibitory concentration required for growth inhibition of Escherichia coli 2891
[9] = system: Pseudomonas aeruginosa; assay: Minimum inhibitory concentration required for growth inhibition of Pseudomonas aeruginosa 4279
[10] = system: Klebsiella pneumoniae; assay: Minimum inhibitory concentration required for growth inhibition of Klebsiella pneumoniae 4005
[11] = system: Klebsiella pneumoniae; assay: Minimum inhibitory concentration required for inhibition of D-alanyl-D-alanine ligase from Klebsiella pneumoniae 4005; assay type: functional
How it was run: (§1)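 Organisms were mostly subcultured from agar into trypticase soy broth, 35 °C for 20 h; Pseudomonas was shaken at 250 rpm. MIC was the lowest concentration giving no visible growth or fewer than five colonies per spot.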

[12] = system: Staphylococcus aureus; assay: Minimum inhibitory concentration required for inhibition of D-alanyl-D-alanine ligase from Staphylococcus aureus 2865; assay type: functional
How it was run: as §1

[13] = system: D-alanine--D-alanine ligase (Enterococcus faecalis); assay: ATP dependent inhibition of D-alanine--D-alanine ligase after 4 hours at 10 uM concentration
[14] = system: Enterococcus faecalis; assay: Minimum inhibitory concentration required for inhibition of D-alanyl-D-alanine ligase from Streptococcus faecalis 2864; assay type: functional
How it was run: as §1

[15] = system: Proteus vulgaris; assay: Minimum inhibitory concentration required for inhibition of D-alanyl-D-alanine ligase from proteus vulgaris 2829; assay type: functional
How it was run: as §1

[16] = system: Pseudomonas aeruginosa; assay: Minimum inhibitory concentration required for inhibition of D-alanyl-D-alanine ligase from Pseudomonas aeruginosa 4279; assay type: functional
How it was run: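 Inocula were subcultured from agar into trypticase soy broth and grown at 35 °C for 20 h, with the Pseudomonas strain shaken at 250 rpm. MIC was taken as the lowest concentration giving no visible growth or fewer than five colonies per inoculation spot.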

[17] = system: Escherichia coli; assay: Minimum inhibitory concentration required for inhibition of D-alanyl-D-alanine ligase from Escherichia coli Tem 2+ 4351; assay type: functional
How it was run: as §1

[18] = system: Escherichia coli; assay: Minimum inhibitory concentration required for inhibition of D-alanyl-D-alanine ligase from Escherichia coli 2891; assay type: functional
How it was run: as §1

[19] = system: Serratia marcescens; assay: Minimum inhibitory concentration required for inhibition of D-alanyl-D-alanine ligase from Serratia marcescens 2840; assay type: functional
How it was run: as §1

[20] = system: Enterobacter cloacae; assay: Minimum inhibitory concentration required for inhibition of D-alanyl-D-alanine ligase from cloacae 2647; assay type: functional
How it was run: as §1

[21] = system: D-alanine--D-alanine ligase (Enterococcus faecalis); assay: ATP dependent inhibition of D-alanine--D-alanine ligase after 24 hours at 10 uM concentration
[22] = system: Salmonella typhimurium; assay: Minimum inhibitory concentration required for inhibition of D-alanyl-D-alanine ligase from Salmonella Typhimurium 3860; assay type: functional, Salmonella enterica subsp. enterica serovar Typhimurium; conditions: Salmonella enterica
How it was run: as §1

[23] = system: Escherichia coli; assay: Minimum inhibitory concentration required for inhibition of D-alanyl-D-alanine ligase from Escherichia coli DC2 4353; assay type: functional
How it was run: as §1

[24] = system: Escherichia coli; assay: Minimum inhibitory concentration required for inhibition of D-alanyl-D-alanine ligase from Escherichia coli Tem 2+ 4351 in the presence of F-D-Ala ug/mL; assay type: functional
[25] = system: Pseudomonas aeruginosa; assay: Minimum inhibitory concentration required for inhibition of D-alanyl-D-alanine ligase from Pseudomonas aeruginosa 4279 in the presence of F-D-Ala ug/mL; assay type: functional
[26] = system: Enterococcus faecalis; assay: Minimum inhibitory concentration required for inhibition of D-alanyl-D-alanine ligase from Streptococcus faecalis 2864 in the presence of F-D-Ala ug/mL; assay type: functional
[27] = system: Klebsiella pneumoniae; assay: The inhibition of D-alanyl-D-alanine ligase from Klebsiella pneumoniae 4005 in the presence of F-D-Ala ug/mL; assay type: functional

Row | SMILES | MIC [1] [µg/mL] | MIC [2] [µg/mL] | MIC [3] [µg/mL] | MIC [4] [µg/mL] | MIC [5] [µg/mL] | MIC [6] [µg/mL] | MIC [7] [µg/mL] | MIC [8] [µg/mL] | MIC [9] [µg/mL] | MIC [10] [µg/mL] | MIC [11] [µg/mL] | inhibition [13] [%] | MIC [14] [µg/mL] | MIC [16] [µg/mL] | MIC [17] [µg/mL] | inhibition [21] [%] | further results
1 | CCC(CP(=O)(O)C(C)N)C(=O)O (centres undefined) | 128 (≈ 612 µM) | > 256 | 256 (≈ 1220 µM) | 2 (≈ 9.56 µM) | > 256 | > 256 | 8 (≈ 38.2 µM) | 256 (≈ 1220 µM) | – | – | – | – | – | – | – | – | –
2 | CC(N)P(=O)(O)CC(CCCc1ccccc1)C(=O)O (centres undefined) | > 256 | 128 (≈ 428 µM) | > 256 | 256 (≈ 855 µM) | 256 (≈ 855 µM) | > 256 | 128 (≈ 428 µM) | 128 (≈ 428 µM) | > 256 | 256 (≈ 855 µM) | – | – | – | – | – | – | –
3 | CCCCCCCC(CP(=O)(O)[C@@H](C)N)C(=O)O (some centres undefined) | – | – | – | – | – | – | – | – | – | – | 64 (≈ 229 µM) | 75 | 64 (≈ 229 µM) | > 256 | 128 (≈ 458 µM) | 53 | MIC [12]: 128 µg/mL (≈ 458 µM); MIC [15]: 128 µg/mL (≈ 458 µM); MIC [18]: 128 µg/mL (≈ 458 µM); MIC [19]: > 256 µg/mL; MIC [20]: 256 µg/mL (≈ 917 µM); MIC [22]: 128 µg/mL (≈ 458 µM); MIC [23]: 32 µg/mL (≈ 115 µM)
4 | C[C@@H](CP(=O)(O)[C@@H](C)N)C(=O)O | – | – | – | – | – | – | – | – | – | – | 128 (≈ 656 µM) | – | 128 (≈ 656 µM) | 128 (≈ 656 µM) | 128 (≈ 656 µM) | – | MIC [24]: 128 µg/mL; MIC [25]: 128 µg/mL; MIC [26]: 8 µg/mL; MIC [27]: 128 µg/mL
5 | CSC(CP(=O)(O)C(C)N)C(=O)O (centres undefined) | 4 (≈ 17.6 µM) | – | 128 (≈ 563 µM) | 4 (≈ 17.6 µM) | > 256 | 256 (≈ 1130 µM) | 64 (≈ 282 µM) | – | 64 (≈ 282 µM) | 128 (≈ 563 µM) | – | 96 | – | – | – | 96 | –
